Data as given in PMC8436581 (Molecular Diversity, 2021).
Entries after “also recorded” stand apart in the source; their conditions may differ. Like-named read-outs stand apart in the source and are kept apart here.

Key:
[1] = tested on: α-glycosidase; assay: In vitro α-glycosidase inhibition assay; format: biochemical; settings: ratio of IC50 values against acarbose
[2] = tested on: α-glycosidase; assay: Enzyme kinetic study; format: biochemical; settings: Lineweaver–Burk plot
Procedure, shortened: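 Double-reciprocal analysis: reciprocal rate (1/V) plotted against reciprocal substrate concentration (1/[S]) at several inhibitor concentrations to assign the inhibition mode; Ki obtained from a secondary plot of inhibitor concentration [I] versus 1/Vi'max.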

[3] = biological target: α-glycosidase; settings: cited from earlier work

| improvement in potency compared to acarbose [1] | SMILES | type of inhibition [2] | other results |
| --- | --- | --- | --- |
| around 39 fold | O=C(Cn1cc(COc2ccc(-c3nc4ccccc4[nH]3)cc2)nn1)Nc1cnc(-c2ccccc2)s1 [9a, 2-{4-[4-(1H-1,3-benzodiazol-2-yl)phenoxymethyl]-1H-1,2,3-triazol-1-yl}-N-(2-phenyl-1,3-thiazol-5-yl)acetamide] |  |  |
|  | O=C(Cn1cc(COc2ccc(-c3nc4ccccc4[nH]3)cc2)nn1)Nc1cnc(-c2ccc(Br)cc2)s1 [9c, 2-{4-[4-(1H-1,3-benzodiazol-2-yl)phenoxymethyl]-1H-1,2,3-triazol-1-yl}-N-[2-(4-bromophenyl)-1,3-thiazol-5-yl]acetamide] | uncompetitive inhibitors; also recorded: uncompetitive type of inhibition |  |
|  | COc1cc(-c2nc3ccccc3[nH]2)ccc1OCc1cn(CC(=O)Nc2cnc(-c3ccccc3)s2)nn1 [9g, 2-{4-[4-(1H-1,3-benzodiazol-2-yl)-2-methoxyphenoxymethyl]-1H-1,2,3-triazol-1-yl}-N-(2-phenyl-1,3-thiazol-5-yl)acetamide] | uncompetitive inhibitors; also recorded: uncompetitive type of inhibition |  |
| 15 fold | COc1cc(-c2nc3ccccc3[nH]2)ccc1OCc1cn(CC(=O)Nc2cnc(-c3ccc(C)cc3)s2)nn1 [9i, 2-{4-[4-(1H-1,3-benzodiazol-2-yl)-2-methoxyphenoxymethyl]-1H-1,2,3-triazol-1-yl}-N-[2-(4-methylphenyl)-1,3-thiazol-5-yl]acetamide] |  |  |
|  | Cc1ccc(-c2ncc(NC(=O)Cn3cc(COc4ccc(-c5nc6ccc(C)cc6[nH]5)cc4)nn3)s2)cc1 [9m, 2-{4-[4-(6-Methyl-1H-1,3-benzodiazol-2-yl)phenoxymethyl]-1H-1,2,3-triazol-1-yl}-N-[2-(4-methylphenyl)-1,3-thiazol-5-yl]acetamide] | uncompetitive inhibitors; also recorded: uncompetitive type of inhibition |  |
|  | C[C@H]1O[C@H](O[C@H]2[C@H](O)[C@@H](O)[C@@H](O[C@H]3[C@H](O)[C@@H](O)C(O)O[C@@H]3CO)O[C@@H]2CO)[C@H](O)[C@@H](O)[C@@H]1N[C@H]1C=C(CO)[C@@H](O)[C@H](O)[C@H]1O (stereo partly shown) [Acarbose] |  | IC50 ([3]; arylthiazole-pyridine derivatives): 856.5 ± 5.6 µM; IC50 ([3]; benzimidazole bearing bis-Schiff bases): 38.5 µM; IC50 ([3]; benzimidazole-1,2,3-triazole hybrids): 750 ± 12.5 µM; IC50 ([3]; benzimidazole-based oxadiazole derivatives): 38.5 ± 0.8 µM; IC50 ([3]; thiourea derivatives bearing benzimidazole): 774 µM |
